Screening results as filed in PubChem.
Sampled rows, rich in hits. Any-hit rate of the full collection: about 1.5%.
CCR6 antag = CCR6 (human) receptor antagonism. 340,000 tested, 0.49% active. P51684. inhibition, % at 20 µM. CHO-K1 CCR6 PathHunter beta-arrestin, luminescence, CCL20-stimulated;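 active = compounds whose inhibition of the agonist-driven luminescence signal at 20 µM reaches about 50%, limit read from the data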;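 note: cells stimulated with CCL20 at 14 nM final; plate controls were DMSO with CCL20 for no effect and DMSO without agonist for full effect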
Target sequence (P51684 whole entry, looked up): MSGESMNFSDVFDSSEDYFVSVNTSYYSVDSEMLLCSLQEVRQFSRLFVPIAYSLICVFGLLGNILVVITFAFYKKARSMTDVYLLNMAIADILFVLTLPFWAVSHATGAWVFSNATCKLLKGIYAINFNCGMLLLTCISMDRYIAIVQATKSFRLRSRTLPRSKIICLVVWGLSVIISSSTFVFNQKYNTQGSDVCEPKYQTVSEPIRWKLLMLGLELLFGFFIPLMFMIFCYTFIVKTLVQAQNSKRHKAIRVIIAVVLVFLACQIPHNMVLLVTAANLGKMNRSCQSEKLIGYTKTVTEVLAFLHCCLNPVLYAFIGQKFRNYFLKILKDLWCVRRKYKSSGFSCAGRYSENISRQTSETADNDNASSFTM
APJ agonist = APJ receptor agonism | P35414 | CHO-K1 APJ PathHunter beta-arrestin, luminescence; 0% DMSO wells, 100% apelin | activation, % at 20 µM | 330,000 tested, 0.11% active | AID 2520;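 active = activation more than six SD over the plate average, tested at 20 µM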;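 note: 0% = DMSO alone and 100% = apelin-13 at 10 nM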
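assay system = CHO-K1 APJ beta-arrestin complementation cell line | input = cell density 1000 per well | dosing = compound 20 µM once, DMSO 1% | timing = compound 90 min 25 °C, reagent 1 h | measured by = luminescence from split beta-galactosidase complementation, Galacton Star/Emerald II substrate | read-out basis = APJ agonist activity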
APJ antagonist = blocks the human apelin receptor APJ | 330,000 tested, 0.32% active | inhibition, % at 20 µM | CHO-K1 APJ beta-arrestin complementation, luminescence | P35414;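 active = inhibition above about 40% at 20 µM, limit read from the data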;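 note: cells challenged with 10 nM apelin-13 agonist together with compound; plate controls were apelin-13 plus DMSO wells for no effect and DMSO wells lacking apelin-13 for full effect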
EBI2 antag = blocks human EBI2 receptor beta-arrestin signaling. 360,000 tested, 0.81% active. AID 651636. EBI2 beta-arrestin recruitment, luminescence, 7a,25-OHC stimulated. P32249. inhibition, % at 5 µM; in the data active = inhibition above about 38%;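 note: enzyme fragment complementation signal reports receptor beta-arrestin coupling in cells; 0% = agonist plus DMSO wells and 100% = wells without agonist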
CXCR6 block = CXCR6 (human) receptor inhibition. CHO-K1 PathHunter CXCR6 beta-arrestin, luminescence. AID 602244. inhibition, % at 20 µM. 360,000 tested, 0.36% active. O00574; in the data active = inhibition above about 34%, passing the limit was not always enough;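 note: antagonist mode with CXCL16 agonist at 10 nM final; 0% = 10 nM CXCL16 with DMSO and 100% = unstimulated wells without agonist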
EBI2 conf = EBI2 (human) antagonism, single concentration confirmation; shares compounds with EBI2 antag; EBI2 beta-arrestin luminescence, 7a,25-OHC antagonism; inhibition, % at 5 µM; 2,400 tested, 29% active;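 active = inhibition of at least 50%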
EBI2 ag = counter-screen for EBI2 antagonists: EBI2 agonist activity. shares compounds with EBI2 antag. EBI2-expressing cells, agonist mode, luminescence, 60 min; 0% vehicle, 100% 7α,25-dihydroxycholesterol control. activation, % at 5 µM. 2,400 tested, under 10 active. AID 652000;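 active = activation of at least 50%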
bGal counter = beta-galactosidase inhibition counter-screen | shares compounds with EBI2 antag | purified beta-galactosidase, luminescent Galacton Star, 15 min | inhibition, % at 5 µM | 2,400 tested, 1% active | AID 652176;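 active = replicate-average signal at least 3 plate SD below neutral wells, shown as high inhibition, flagging enzyme-inhibiting false positives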;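 note: 0% = DMSO wells with enzyme and 100% = wells lacking enzyme; higher means stronger loss of beta-gal luminescence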
* hit, by the source's call.

`N#C/C(=C\c1ccc(O)c(O)c1)C(=O)N1CCCC1` gave CCR6 antag 19, APJ agonist -1, APJ antagonist 22, EBI2 antag 8 and CXCR6 block 20.
For COc1ccc(CCN(C)C2CCCN(C(=O)CCC(F)(F)F)C2)cc1OC (stereo unspecified) the results were CCR6 antag -5, APJ agonist -2, APJ antagonist 1, EBI2 antag 4 and CXCR6 block -2.
Screening COc1ccc(C2/C(=C(/O)c3ccc4c(c3)CC(C)O4)C(=O)C(=O)N2CCCN2CCOCC2)cc1 (stereo unspecified) returned CCR6 antag 8, APJ agonist -1, APJ antagonist 4, EBI2 antag 5 and CXCR6 block 8.
`C(=C\c1nc(N2CCCC2)c2ccccc2n1)/c1ccccc1` gave CCR6 antag 19, APJ agonist 1, APJ antagonist -11, EBI2 antag 41*, CXCR6 block 2, EBI2 conf 59*, EBI2 ag -1 and bGal counter -7.
O=C(CCc1nc2sc3c(c2c(=O)[nH]1)CCCC3)N1CCN(c2ccccc2)CC1 was read as CCR6 antag 9, APJ agonist -4, APJ antagonist 18, EBI2 antag 2 and CXCR6 block -9.
Cc1cc2c(cc1S(=O)(=O)CCC(=O)N(C)C1CCCCC1)OCC(=O)N2 was read as CCR6 antag 1, APJ agonist 4, APJ antagonist 0, EBI2 antag 10 and CXCR6 block 5.
`O=C(COc1ccccc1)N1CCN(S(=O)(=O)c2ccc(Cl)cc2)CC1` gave CCR6 antag 8, APJ agonist 3, APJ antagonist -2, EBI2 antag 49*, CXCR6 block -6, EBI2 conf 35, EBI2 ag -1 and bGal counter -4.
N#Cc1c(Nc2ccccc2)c(/C=N/N=C/c2ccccc2)c[nH]c1=O was read as CCR6 antag 13, APJ agonist -1, APJ antagonist 10, EBI2 antag 96*, CXCR6 block 4, EBI2 conf 85*, EBI2 ag -2 and bGal counter -6.
Screening COc1ccccc1N1CCN(C(=O)c2cc(-c3ccc(F)cc3)on2)CC1 returned CCR6 antag 3, APJ agonist -1, APJ antagonist 3, EBI2 antag 57*, CXCR6 block 7, EBI2 conf 48, EBI2 ag -1 and bGal counter 6.
Screening Cc1ccc(C)c(N2CCN(C(=O)c3ccc4c(c3)c(C)c(C)n4C)CC2)c1 returned CCR6 antag 9, APJ agonist -4, APJ antagonist 4, EBI2 antag 73*, CXCR6 block 5, EBI2 conf 58*, EBI2 ag 0 and bGal counter -10.
O=C(CSc1ccc(F)cc1)N1CCC(c2nc3ccccc3s2)CC1 was read as CCR6 antag 11, APJ agonist 2, APJ antagonist 2, EBI2 antag 46*, CXCR6 block -1, EBI2 conf 15, EBI2 ag -1 and bGal counter -16.
For O=C(Cc1ccc(F)cc1)NCCc1ccc(F)cc1 the results were CCR6 antag 14, APJ agonist -5, APJ antagonist 12, EBI2 antag 7 and CXCR6 block -3.
For COc1cc(/C=C/C(=O)N2CCN(C(=O)/C=C/c3cc(OC)c(OC)c(OC)c3)CC2)cc(OC)c1OC the results were CCR6 antag 2, APJ agonist -1, APJ antagonist -33, EBI2 antag 46*, CXCR6 block -10, EBI2 conf 20, EBI2 ag -1 and bGal counter -21.
COCCNC(=O)c1cc(S(=O)(=O)N(C)C2CCCCC2)ccc1Cl was read as EBI2 antag -5 and CXCR6 block 7.
Screening O=C(Nc1ccc(Cl)cc1F)c1ccc2c(c1)C(=O)N(Cc1ccncc1)C2=O returned CCR6 antag -6, APJ agonist 0, APJ antagonist 3, EBI2 antag 51*, CXCR6 block -14, EBI2 conf 29, EBI2 ag 2 and bGal counter 5.
`CCOC(=O)c1cc(-c2ccccc2)sc1N` gave CCR6 antag 8, APJ agonist -9, APJ antagonist 6, EBI2 antag 46*, CXCR6 block 1, EBI2 conf 59*, EBI2 ag 3 and bGal counter -1.
`Cc1ccc(CNC(=O)C2CCC(=O)N(CCc3ccc(Cl)cc3)C2)s1` (stereo unspecified) gave CCR6 antag 6, APJ agonist -6, APJ antagonist -10, EBI2 antag 39 and CXCR6 block 0.
Screening O=C(C[n+]1ccc(C(=O)NCc2ccccc2)cc1)c1ccc(OC(F)F)cc1 returned CCR6 antag 14, APJ agonist -4, APJ antagonist 1, EBI2 antag 3 and CXCR6 block 6.
O=C1C=C(c2cccc3c2oc2ccccc23)C[C@@H](c2ccc(F)cc2)C1 was read as CCR6 antag 4, APJ agonist -4, APJ antagonist 3, EBI2 antag 76*, CXCR6 block -2, EBI2 conf 56*, EBI2 ag 0 and bGal counter -12.
`O=C(c1ccc(Cl)cc1)N1CCN(CCOc2ccccc2)CC1` gave CCR6 antag 7, APJ agonist -5, APJ antagonist 3, EBI2 antag 46*, CXCR6 block -2, EBI2 conf 11, EBI2 ag 1 and bGal counter 5.
CCOC(=O)c1cnc(Nc2nc3ccccc3o2)nc1CSc1ncccn1 was read as CCR6 antag 5, APJ agonist -6 and APJ antagonist 38.
`CC(C)[C@H](NC(=O)[C@H](Cc1ccccc1)n1c(=O)[nH]c2ccccc2c1=O)C(=O)N1CCC[C@@H]1C(=O)O` gave CCR6 antag -8, APJ agonist -2, APJ antagonist 6, EBI2 antag -2 and CXCR6 block 1.
CCOC(=O)N(C)c1c(CC)nc2c(OCc3cc(Cl)cc(Cl)c3)cccn12 was read as EBI2 antag 25 and CXCR6 block -3.
`CC(C)c1ccc(NC(=S)Nc2ccc3cn[nH]c3c2)cc1` gave CCR6 antag 9, APJ agonist 1, APJ antagonist -1, EBI2 antag 50*, CXCR6 block -8, EBI2 conf 45, EBI2 ag 0 and bGal counter 6.
